Consider 1 compound from ChEMBL document CHEMBL4196090, “Design, synthesis and biological evaluation of piperazinyl-β-carbolinederivatives as anti-leishmanial agents” (Eur J Med Chem, 2018).

The nature of series [1]: Cytotoxicity against human HeLa cells after 65 hrs by alamar blue assay. The format is cell-based. Summed up:
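HeLa cells first screened at 500 µM. Active compounds then tested for CC50: cells seeded at 2 × 10^4/well, exposed to compound 65 h, then Alamar Blue added for a further 5 h.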
A general note: Resazurin is reduced to fluorescent resorufin, in cell work by metabolically active cells.

Series [2] has as its system Leishmania infantum. Briefly: Antileishmanial activity against Leishmania infantum JPCM5 MCAN/ES/98/LLM-87 promastigotes after 72 hrs by alamar blue assay. The following applies: MCAN/ES/98/LLM-87, 72 h. Format: functional, organism-based. Summed up:
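L. infantum JPCM5 promastigotes grown at 26 °C in HOMEM. Exposed to serial compound dilutions for 72 h, then Alamar blue read-out to give EC50.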

Series [3] relates to Leishmania infantum. Briefly: Antileishmanial activity against Leishmania infantum JPCM5 MCAN/ES/98/LLM-87 axenic amastigotes after 72 hrs by alamar blue assay. Format: functional, organism-based. The following applies: MCAN/ES/98/LLM-87, 72 h. Summed up: (§1)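 Axenic amastigotes (L. donovani LdBOB; L. infantum clone JPCM5, grown at 26 °C in HOMEM) incubated 72 h with compounds. Viability read by Alamar blue; EC50 determined.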

The nature of series [4]: Selectivity index, ratio of CC50 for human HeLa cells to EC50 for Leishmania infantum JPCM5 MCAN/ES/98/LLM-87 promastigotes. The following applies: read-out: Ratio CC50/EC50. The format is toxicity. Summed up: (§2)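 Selectivity index computed as CC50 (HeLa, Alamar blue) divided by EC50 for the respective parasite stage.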
A short description of series [5]: Selectivity index, ratio of CC50 for human HeLa cells to EC50 for Leishmania infantum JPCM5 MCAN/ES/98/LLM-87 axenic amastigotes. The format is toxicity. The following applies: read-out: Ratio CC50/EC50. Summed up:
as §2

Series [6] concerns Leishmania donovani. Briefly: Antileishmanial activity against Leishmania donovani promastigotes after 72 hrs by alamar blue assay. Format: functional, organism-based. The procedure, abridged:
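L. donovani promastigotes grown at 26 °C in M199 plus 10% heat-inactivated FCS. Exposed to serial compound dilutions for 72 h, then Alamar blue read-out to give EC50.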

Series [7] deals with Leishmania donovani. As to the kind of experiment: Antileishmanial activity against Leishmania donovani LdBOB axenic amastigotes after 72 hrs by alamar blue assay. The format is functional, organism-based. Summed up:
as §1

The test system of series [8] is Leishmania donovani. Briefly: Antileishmanial activity against Leishmania donovani LdBOB amastigotes infected in human THP1 cells after 72 hrs by Giemsa staining based microscopic method. Format: functional, organism-based. The following applies: THP-1, 72 h. The procedure, abridged:
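THP-1 cells, kept in MEM plus 10% FBS, plated at 20,000/well with 10 nM PMA, 37 °C, 5% CO2, 75 h. Washed in PBS with 1 mM CaCl2, 0.5 mM MgCl2, 0.1% BSA. Infected with axenic LdBOB amastigotes at MOI 5 for 18 h, washed, serial compound dilutions for 72 h. Methanol fixation, Giemsa stain, ~200 macrophages/well counted. % infection vs untreated control (100%) gives EC50.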

Series [9] can be described thus: Selectivity index, ratio of CC50 for human HeLa cells to EC50 for Leishmania donovani promastigotes. Format: toxicity. The following applies: read-out: Ratio CC50/EC50. Summed up: as §2
Series [10] can be described thus: Selectivity index, ratio of CC50 for human HeLa cells to EC50 for Leishmania donovani LdBOB axenic amastigotes. The format is toxicity. The following applies: read-out: Ratio CC50/EC50. The procedure, abridged:
as §2

The nature of series [11]: Selectivity index, ratio of CC50 for human HeLa cells to EC50 for Leishmania donovani LdBOB amastigotes infected in human THP1 cells. The format is toxicity, cell-based. The following applies: read-out: Ratio CC50/EC50. The procedure, abridged: as §2
In series [12] the test system is Leishmania infantum. As to the kind of experiment: Potency index, ratio of pentamidine EC50 to compound EC50 for antileishmanial activity against Leishmania infantum JPCM5 MCAN/ES/98/LLM-87 promastigotes. Format: functional.
For series [13], the system named is Leishmania infantum. As to the kind of experiment: Potency index, ratio of miltefosine EC50 to compound EC50 for antileishmanial activity against Leishmania infantum JPCM5 MCAN/ES/98/LLM-87 promastigotes. Format: functional.
Series [14] relates to Leishmania infantum. Briefly: Selectivity ratio of EC50 for antileishmanial activity against Leishmania infantum JPCM5 MCAN/ES/98/LLM-87 promastigotes to EC50 for antileishmanial activity against Leishmania infantum JPCM5 MCAN/ES/98/LLM-87 amastigotes. The format is functional.

In series [1], `COc1cccc(N2CCN(C(=O)c3cc4c([nH]c5ccccc54)c(-c4ccccc4)n3)CC2)c1` came in with a CC50 at 65 h of 205 µM. Moreover, the EC50 is 2.89 µM with Leishmania infantum [2]; 2.8 µM in the series with Leishmania infantum [3]; 4.85 µM in the series with Leishmania donovani [6]; 1.9 µM in the series on Leishmania donovani [7]; 6.9 µM in the series with Leishmania donovani [8]. Further, the selectivity ratio worked out at 71 in series [4]; 73.3 in series [5]; 42.3 in series [9]; 108 in [10]; 29.7 in [11]. In addition, the “Ratio EC50” value with Leishmania infantum [12] is reported as 4; in the series on Leishmania infantum [13] it was 4; in the series on Leishmania infantum [14], 2 - 5.

In general, CC50 refers to the concentration at which the toxic effect on the cells reaches its halfway point. In general, EC50 refers to the concentration at which the effect is half-maximal. Read a low EC50 as greater potency.
